Assay results as given in ChEMBL document CHEMBL1156665, “Potent inhibition of human phosphodiesterase-5 by icariin derivatives” (J Nat Prod, 2008).
The source made the active and inactive calls. The calls are words filed in the database; no cut-off is given here.

What was measured:
[1] = biological target: T1, cGMP-specific 3',5'-cyclic phosphodiesterase (Homo sapiens, UniProt O76074); assay: Inhibition of human recombinant PDE5A1 expressed in COS7 cells; format: cell-based, COS-7
[2] = organism: Homo sapiens; assay: Selectivity ratio of IC50 for human PDE6C to IC50 for human PDE5A1
In short: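 PDE6C IC50 divided by PDE5A1 IC50. PDE6C assayed as for PDE5A1 (modified Kincaid–Manganiello method, 0.5 U enzyme/sample). PDE5A1 was full-length human recombinant enzyme expressed in COS-7 cells. IC50s from sigmoidal curve fits. Mean ± SD of at least two experiments in triplicate.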

[3] = Cytotoxicity against human fibroblasts at 100 uM after 24 hrs by MTT assay; format: cell-based; conditions: fibroblast
In short: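 Human skin fibroblasts exposed 24 h to 0.25–100 µM in DMEM-F12 with 10% heat-inactivated FBS, 1% penicillin, 1% L-glutamine. Medium then replaced with MTT 0.5 mg/mL in PBS, 3 h at 37 °C. Formazan extracted with 2-propanol/DMSO (9:1), 15 min at 37 °C, absorbance read at 560 nm.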

[4] = organism: Homo sapiens; assay: Selectivity ratio of IC50 for human cAMP-PDE to IC50 for human PDE5A1
In short: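 cAMP-PDE IC50 divided by PDE5A1 IC50. cAMP-PDE from human platelet lysate (64 µg protein/mL) with 0.5 µM cAMP/[3H]-cAMP, 5 min at 30 °C, at 1–250 µM. PDE5A1 was recombinant human full-length enzyme expressed in COS-7 cells. IC50s from sigmoidal fits.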

[5] = biological target: T2, Cone cGMP-specific 3',5'-cyclic phosphodiesterase subunit alpha' (Homo sapiens, UniProt P51160); assay: Inhibition of human PDE6C
[6] = biological target: T2, Cone cGMP-specific 3',5'-cyclic phosphodiesterase subunit alpha'; assay: Inhibition of human PDE6C at 10 uM; conditions: in the assay text read “at 10-fold PDE5A1 IC50” for “at 10 uM”
In short: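 Human PDE6C run under the same conditions as the PDE5A1 assay (Kincaid–Manganiello method, modified), at 0.5 U enzyme per sample. Compounds tested at a single concentration 10-fold above their PDE5A1 IC50. Mean ± SD of at least two experiments in triplicate.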

[7] = Inhibition of human platelet cAMP-specific phosphodiesterase
In short: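 Platelets from healthy volunteers' blood, pelleted by centrifugation at 4 °C, resuspended in 10 mM Tris/HCl pH 7.4 and lysed by three freeze–thaw cycles. Lysate (64 µg protein/mL) incubated 5 min at 30 °C with 0.5 µM cAMP plus [3H]-cAMP in 30 mM Tris-HCl pH 7.4, 4 mM MgCl2. Product converted with nucleotidase and separated on DEAE-Sephadex. [3H]-adenosine counted by scintillation. Tested at 1–250 µM, IC50 from sigmoidal fit. Mean ± SD of three experiments in triplicate.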

[8] = biological target: T1, cGMP-specific 3',5'-cyclic phosphodiesterase; assay: Inhibition of human recombinant PDE5A1 expressed in COS7 cells at 10 uM; format: cell-based; conditions: COS-7
In short: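 Full-length human PDE5A1 cDNA expressed in COS-7 cells as the enzyme source. Activity measured by the Kincaid and Manganiello method with minor modifications. Individual compounds screened at a single 10 µM concentration; plant extracts at 50 µg/mL. Results are mean ± SD of at least two experiments in triplicate.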

T2 sequence (P51160 whole entry): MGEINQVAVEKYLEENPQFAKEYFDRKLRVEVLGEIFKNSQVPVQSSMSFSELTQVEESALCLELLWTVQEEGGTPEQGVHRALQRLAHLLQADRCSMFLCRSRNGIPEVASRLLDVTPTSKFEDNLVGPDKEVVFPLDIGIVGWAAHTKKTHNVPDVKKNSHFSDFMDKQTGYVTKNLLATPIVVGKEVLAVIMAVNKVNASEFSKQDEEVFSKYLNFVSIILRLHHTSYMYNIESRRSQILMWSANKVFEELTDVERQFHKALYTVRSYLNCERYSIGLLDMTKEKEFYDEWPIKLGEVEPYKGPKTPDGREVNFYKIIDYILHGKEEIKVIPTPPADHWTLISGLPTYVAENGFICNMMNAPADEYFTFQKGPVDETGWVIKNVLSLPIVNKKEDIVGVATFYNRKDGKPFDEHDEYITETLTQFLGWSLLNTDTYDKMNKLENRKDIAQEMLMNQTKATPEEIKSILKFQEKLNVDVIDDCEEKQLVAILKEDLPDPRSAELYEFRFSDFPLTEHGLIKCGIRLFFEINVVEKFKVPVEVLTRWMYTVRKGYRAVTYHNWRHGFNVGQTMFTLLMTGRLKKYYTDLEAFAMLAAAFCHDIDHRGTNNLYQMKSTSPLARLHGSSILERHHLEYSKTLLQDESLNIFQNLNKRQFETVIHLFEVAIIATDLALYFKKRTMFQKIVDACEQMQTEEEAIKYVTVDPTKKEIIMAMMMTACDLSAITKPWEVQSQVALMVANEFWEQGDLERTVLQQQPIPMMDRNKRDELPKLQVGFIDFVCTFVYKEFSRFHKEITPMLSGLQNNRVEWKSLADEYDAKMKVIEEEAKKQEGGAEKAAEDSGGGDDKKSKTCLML

Which IC50 [1] does the source give for `CC(C)=CCc1c(O)cc(O)c2c(=O)cc(-c3ccc(O)cc3)oc12` here?
The IC50 was 1.29 µM.

For `COc1ccc(-c2oc3c(CC=C(C)C)c(OCCO)cc(O)c3c(=O)c2OCCO)cc1`, which Ratio IC50 [2] is on record?
Its Ratio IC50 is 418.

And the Activity [3]?
The Activity was “Non-toxic”.

What about the Ratio IC50 [4] of the same compound?
Its Ratio IC50 is 1300.

What about the IC50 [1] of the same compound?
Its IC50 is 0.074 µM.

And the IC50 [5]?
Its IC50 is 30.9 µM.

And the Activity [6]?
Its Activity is “inactive”.

What about the IC50 [7] of the same compound?
Its IC50 is 96.3 µM.

With `O=c1c(O)c(-c2ccc(O)c(O)c2)oc2cc(O)cc(O)c12` as the compound, how does the inhibition [8] read?
Its inhibition is 23%.

For `COc1ccc(-c2oc3c(CC=C(C)C)c(O)cc(O)c3c(=O)c2O[C@@H]2O[C@@H](C)[C@H](O)[C@@H](O)[C@H]2O)cc1` [ICARISIDE II], which IC50 [1] is on record?
The IC50 was 0.16 µM.

For `CC(C)=CCc1c(O)cc(O)c2c1OC(c1ccc(O)cc1)CC2=O` (centres undefined) [SOPHORAFLAVANONE B], which IC50 [1] is on record?
Its IC50 is 16.2 µM.

For `O=C1C[C@@H](c2ccc(O)cc2)Oc2cc(O)cc(O)c21`, which inhibition [8] is on record?
Its inhibition is 6%.

What does the source list for `COc1ccc(-c2oc3c(CC=C(C)C)c(O[C@@H]4O[C@H](CO)[C@@H](O)[C@H](O)[C@H]4O)cc(O)c3c(=O)c2O[C@@H]2O[C@@H](C)[C@H](O)[C@@H](O)[C@H]2O)cc1` [ICARIIN]?
IC50 [1]: 5.9 µM; inhibition [6]: 45%

With `CCCc1nn(C)c2c(=O)[nH]c(-c3cc(S(=O)(=O)N4CCN(C)CC4)ccc3OCC)nc12` as the compound, how does the IC50 [7] read?
Its IC50 is 27.5 µM.

For `COc1ccc(-c2oc3c4c(cc(O)c3c(=O)c2O)OC(C)(C)CC4)cc1`, which IC50 [1] is on record?
The IC50 was 45.5 µM.

And the Activity [6]?
Its Activity is “inactive”.

With `COc1ccc(-c2oc3c(CC=C(C)C)c(O)cc(O)c3c(=O)c2O[C@@H]2O[C@H](C)[C@@H](O)[C@H](O)[C@@H]2O)cc1` as the compound, how does the Activity [6] read?
Its Activity is “inactive”.

With `O=c1cc(-c2ccc(O)cc2)oc2cc(O)cc(O)c12` as the compound, how does the inhibition [8] read?
The inhibition was 12%.

Which results are given for `COc1ccc(-c2oc3c(CC=C(C)C)c(OCCO)cc(O)c3c(=O)c2O[C@@H]2O[C@H](C)[C@@H](O)[C@H](O)[C@@H]2O)cc1`?
IC50 [1]: 0.36 µM; inhibition [6]: 86%

For `CC(C)=CCc1c(O)cc(O)c2c(=O)c(O)c(-c3ccc(O)c(O)c3)oc12`, which IC50 [1] is on record?
The IC50 was 0.7 µM.

Which IC50 [1] does the source give for `COc1ccc(-c2oc3c(CC=C(C)C)c(O)cc(O)c3c(=O)c2O)cc1` [ICARITIN] here?
Its IC50 is 2.2 µM.

And the Activity [6]?
Its Activity is “inactive”.
